Results published in ChEMBL document CHEMBL4373698, “Biosynthesis of Nonimmunosuppressive FK506 Analogues with Antifungal Activity” (J Nat Prod, 2019).
In brackets after ≈: the same amount, converted by molar mass. Activity calls are given as the source filed them. No cut-off for these calls is given here.

Experiments:
[1] = Immunosuppressive activity against […] mouse CD4-positive T cell cells assessed as inhibition of CD3/CD28-induced cell proliferation after 72 hrs by FACS analysis
Outline: (§1)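 Spleen cells from 6–8-week B6J mice, red cells lysed; CD4+ T cells labelled with CellTrace Violet at isolation. Stimulated with anti-CD3/CD28 beads with compound for 72 h; stained for CD4 and CD44 plus near-IR live/dead dye; proliferation read by flow cytometry; IC50 from curves.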

Cryptococcus neoformans [2] = experiment: Antifungal activity against Cryptococcus neoformans H99 after 48 hrs by EUCAST-based microdilution assay; format: functional, organism-based; conditions: var grubii H99 
Outline: (§2)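 H99 grown in YPD at 30 °C for 20 h, then seeded at OD600 0.01 in RPMI-MOPS-dextrose pH 7 (EUCAST microdilution). Analogues added as 2-fold dilutions from 10 μg/mL; 37 °C, 48 h; OD600 read. Growth expressed relative to no-inhibitor wells after background subtraction; IC50 calculated.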

Candida albicans [3] = experiment: Antifungal activity against Candida albicans SC5314 after 24 hrs by XTT assay; format: functional, organism-based; conditions: SC5314, 24 h
Outline: (§3)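 SC5314 grown in YPD at 30 °C for 16 h, washed twice and resuspended in PBS. Seeded at 1.25 × 10^5 cells per well in 100% FBS with 2-fold dilutions from 10 μg/mL; 37 °C, 24 h. XTT (500 μg/mL in PBS, menadione final 10 μM) added, 2 h at 37 °C in the dark; OD490 read; IC50.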

Aspergillus fumigatus [4] = experiment: Antifungal activity against Aspergillus fumigatus Af293 after 48 hrs by EUCAST-based microdilution assay; format: functional, organism-based; conditions: Af293, 48 h
Outline: (§4)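 Af293 conidia at 10^5/mL in RPMI (8.4 g/L RPMI1640, 34.5 g/L MOPS, 20 g/L dextrose, pH 7) per EUCAST broth microdilution; 2-fold serial dilutions from 10 μg/mL; 35 °C, 48 h; OD600 read. % growth versus no-inhibitor wells after medium-only background subtraction; IC50 derived from growth curves.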

Cryptococcus neoformans [5] = experiment: Synergistic antifungal activity against Cryptococcus neoformans H99 assessed as FIC index in presence of fluconazole after 48 hrs by checker board assay; format: functional, var grubii H99
Outline: (§5)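 Checkerboard with fluconazole: H99 grown overnight in YPD at 30 °C, seeded at OD600 0.01 in RPMI 1640 per EUCAST. Test agent 2-fold serially diluted. FIC index calculated per strain; ≤0.5 synergy, >0.5–1.0 additive, >1.0–2.0 no interaction, >2.0 antagonism.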

Cryptococcus neoformans [6] = experiment: Synergistic antifungal activity against Cryptococcus neoformans H99 in presence of 1.25 ug/ml fluconazole after 48 hrs by checker board assay; format: functional, organism-based; conditions: var grubii H99 
Cryptococcus neoformans [7] = experiment: Antifungal activity against Cryptococcus neoformans harboring frr1 deletion mutant at 30 ug/ml; format: functional, organism-based
[8] = Immunosuppressive activity against […] mouse CD4-positive T cells assessed as inhibition of CD3/CD28-induced cell proliferation; outline: as §1
Cryptococcus neoformans [9] = experiment: Antifungal activity against Cryptococcus neoformans H99; format: functional, organism-based; conditions: var grubii H99; outline: as §2
Candida albicans [10] = experiment: Antifungal activity against Candida albicans SC5314; format: functional, organism-based; outline: as §3
Aspergillus fumigatus [11] = experiment: Antifungal activity against Aspergillus fumigatus Af293; format: functional, organism-based; outline: as §4
Cryptococcus neoformans [12] = experiment: Synergistic antifungal activity against Cryptococcus neoformans H99 in presence of 2.5 ug/ml fluconazole after 48 hrs by checker board assay; format: functional, organism-based; conditions: var grubii H99 
Cryptococcus neoformans [13] = experiment: Synergistic antifungal activity against Cryptococcus neoformans H99 assessed as FIC index in presence of fluconazole; format: functional, var grubii H99; outline: as §5

IC50 (Cryptococcus neoformans [2]) [µg/mL] | IC50 (Aspergillus fumigatus [4]) [µg/mL] | SMILES | IC50 [1] [µg/mL] | IC50 (Candida albicans [3]) [µg/mL] | further results
54.5 (≈ 72.7 µM) | > 50 | CO[C@H]1C[C@@H](C)C/C(C)=C/[C@@H](C)C(=O)C[C@H](O)[C@@H](C)[C@@H](/C(C)=C/[C@@H]2CC[C@@H](O)[C@H](O)C2)OC(=O)[C@@H]2CCCCN2C(=O)C[C@]2(O)O[C@H]1[C@@H](OC)C[C@H]2C | 3.38 (≈ 4.5 µM) | 837 (≈ 1120 µM) | –
– | – | C=CC[C@@H]1/C=C(\C)C[C@H](C)C[C@H](OC)[C@H]2O[C@@](O)(CC(=O)N3CCCC[C@H]3C(=O)O[C@H](/C(C)=C/[C@@H]3CC[C@@H](O)[C@H](OC)C3)[C@H](C)[C@@H](O)CC1=O)[C@H](C)C[C@@H]2OC | – | – | IC50 [8]: 0.513 ng/mL (≈ 0.000649 µM); IC50 (Cryptococcus neoformans [9]): 0.036 µg/mL (≈ 0.0456 µM); IC50 (Candida albicans [10]): 0.963 µg/mL (≈ 1.22 µM); IC50 (Aspergillus fumigatus [11]): 24.2 µg/mL (≈ 30.6 µM)
– | – | C=CC[C@@H]1/C=C(\C)C[C@H](C)C[C@H](OC)[C@H]2O[C@@](O)(CC(=O)N3CCCC[C@H]3C(=O)O[C@H](/C(C)=C/[C@@H]3CC[C@@H](O)[C@H](O)C3)[C@H](C)[C@@H](O)CC1=O)[C@H](C)C[C@@H]2OC | – | – | IC50 [8]: 15.1 ng/mL (≈ 0.0194 µM); IC50 (Cryptococcus neoformans [9]): 0.154 µg/mL (≈ 0.198 µM); IC50 (Candida albicans [10]): 2.8 µg/mL (≈ 3.6 µM); IC50 (Aspergillus fumigatus [11]): 29.8 µg/mL (≈ 38.4 µM)
0.027 (≈ 0.0347 µM) | 12.2 (≈ 15.7 µM) | CC[C@@H]1/C=C(\C)C[C@H](C)C[C@H](OC)[C@H]2O[C@@](O)(C(=O)C(=O)N3CCCC[C@H]3C(=O)O[C@H](/C(C)=C/[C@@H]3CC[C@@H](O)[C@H](O)C3)[C@H](C)[C@@H](O)CC1=O)[C@H](C)C[C@@H]2OC | 0.00327 (≈ 0.00421 µM) | 0.079 (≈ 0.102 µM) | –
221 (≈ 290 µM) | > 50 | C=CC[C@@H]1/C=C(\C)C[C@H](C)C[C@H](OC)[C@H]2O[C@@](O)(CC(=O)N3CCC[C@H]3C(=O)O[C@H](/C(C)=C/[C@@H]3CC[C@@H](O)[C@H](O)C3)[C@H](C)[C@@H](O)CC1=O)[C@H](C)C[C@@H]2OC | 0.886 (≈ 1.16 µM) | 3440 (≈ 4520 µM) | –
0.151 (≈ 0.191 µM) | 14.1 (≈ 17.8 µM) | CCC[C@@H]1/C=C(\C)C[C@H](C)C[C@H](OC)[C@H]2O[C@@](O)(CC(=O)N3CCCC[C@H]3C(=O)O[C@H](/C(C)=C/[C@@H]3CC[C@@H](O)[C@H](OC)C3)[C@H](C)[C@@H](O)CC1=O)[C@H](C)C[C@@H]2OC | 0.0255 (≈ 0.0323 µM) | 0.817 (≈ 1.03 µM) | –
– | – | CC[C@@H]1/C=C(\C)C[C@H](C)C[C@H](OC)[C@H]2O[C@@](O)(C(=O)C(=O)N3CCCC[C@H]3C(=O)O[C@H](/C(C)=C/[C@@H]3CC[C@@H](O)[C@H](OC)C3)[C@H](C)[C@@H](O)CC1=O)[C@H](C)C[C@@H]2OC [ASCOMYCIN] | – | – | fractional inhibitory concentration index (FICI) (Cryptococcus neoformans [5]): 0.5
8.85 (≈ 11.4 µM) | > 50 | CCC[C@@H]1/C=C(\C)C[C@H](C)C[C@H](OC)[C@H]2O[C@@](O)(CC(=O)N3CCCC[C@H]3C(=O)O[C@H](/C(C)=C/[C@@H]3CC[C@@H](O)[C@H](O)C3)[C@H](C)[C@@H](O)CC1=O)[C@H](C)C[C@@H]2OC | 0.0459 (≈ 0.059 µM) | 4.26 (≈ 5.48 µM) | –
– | – | C=CC[C@@H]1/C=C(\C)C[C@H](C)C[C@H](OC)[C@H]2O[C@@](O)(C(=O)C(=O)N3CCCC[C@H]3C(=O)O[C@H](/C(C)=C/[C@@H]3CC[C@@H](O)[C@H](OC)C3)[C@H](C)[C@@H](O)CC1=O)[C@H](C)C[C@@H]2OC [TACROLIMUS ANHYDROUS] | – | – | IC50 [8]: 0.027 ng/mL (≈ 3.36e-05 µM); IC50 (Cryptococcus neoformans [9]): 0.001 µg/mL (≈ 0.00124 µM); IC50 (Candida albicans [10]): 0.005 µg/mL (≈ 0.00622 µM); IC50 (Aspergillus fumigatus [11]): 0.015 µg/mL (≈ 0.0187 µM); fractional inhibitory concentration index (FICI) (Cryptococcus neoformans [13]): 0.38
– | – | C=CC[C@@H]1/C=C(\C)C[C@H](C)C[C@H](OC)[C@H]2O[C@@](O)(C(=O)C(=O)N3CCCC[C@H]3C(=O)O[C@H](/C(C)=C/[C@@H]3CC[C@@H](O)[C@H](O)C3)[C@H](C)[C@@H](O)CC1=O)[C@H](C)C[C@@H]2OC | – | – | IC50 [8]: 0.246 ng/mL (≈ 0.000311 µM); IC50 (Cryptococcus neoformans [9]): 0.005 µg/mL (≈ 0.00633 µM); IC50 (Candida albicans [10]): 0.106 µg/mL (≈ 0.134 µM); IC50 (Aspergillus fumigatus [11]): 0.165 µg/mL (≈ 0.209 µM)
0.033 (≈ 0.0417 µM) | 0.415 (≈ 0.524 µM) | CCC[C@@H]1/C=C(\C)C[C@H](C)C[C@H](OC)[C@H]2O[C@@](O)(C(=O)C(=O)N3CCCC[C@H]3C(=O)O[C@H](/C(C)=C/[C@@H]3CC[C@@H](O)[C@H](O)C3)[C@H](C)[C@@H](O)CC1=O)[C@H](C)C[C@@H]2OC | 0.00172 (≈ 0.00218 µM) | 0.059 (≈ 0.0745 µM) | –

SMILES | IC50 (Cryptococcus neoformans [2]) [µg/mL] | IC50 (Aspergillus fumigatus [4]) [µg/mL] | IC50 [1] [µg/mL] | IC50 (Candida albicans [3]) [µg/mL] | further results
CO[C@H]1C[C@@H](C)C/C(C)=C/[C@@H](C)C(=O)C[C@H](O)[C@@H](C)[C@@H](/C(C)=C/[C@@H]2CC[C@@H](O)[C@H](OC)C2)OC(=O)[C@@H]2CCCCN2C(=O)C[C@]2(O)O[C@H]1[C@@H](OC)C[C@H]2C | 2.47 (≈ 3.23 µM) | 230 (≈ 302 µM) | 1.98 (≈ 2.6 µM) | 6.07 (≈ 7.95 µM) | fractional inhibitory concentration index (FICI) (Cryptococcus neoformans [5]): 0.5; IC50 (Cryptococcus neoformans [6]): 0.125 µg/mL; Activity (Cryptococcus neoformans [7]): inactive
CC[C@@H]1/C=C(\C)C[C@H](C)C[C@H](OC)[C@H]2O[C@@](O)(CC(=O)N3CCCC[C@H]3C(=O)O[C@H](/C(C)=C/[C@@H]3CC[C@@H](O)[C@H](OC)C3)[C@H](C)[C@@H](O)CC1=O)[C@H](C)C[C@@H]2OC | 0.355 (≈ 0.456 µM) | 7.82 (≈ 10.1 µM) | 0.025 (≈ 0.0321 µM) | 0.662 (≈ 0.851 µM) | fractional inhibitory concentration index (FICI) (Cryptococcus neoformans [5]): 0.19; IC50 (Cryptococcus neoformans [12]): 0.031 µg/mL; Activity (Cryptococcus neoformans [7]): inactive
CC[C@@H]1/C=C(\C)C[C@H](C)C[C@H](OC)[C@H]2O[C@@](O)(CC(=O)N3CCCC[C@H]3C(=O)O[C@H](/C(C)=C/[C@@H]3CC[C@@H](O)[C@H](O)C3)[C@H](C)[C@@H](O)CC1=O)[C@H](C)C[C@@H]2OC | 3.3 (≈ 4.32 µM) | 307 (≈ 402 µM) | 0.258 (≈ 0.338 µM) | 2.85 (≈ 3.73 µM) | fractional inhibitory concentration index (FICI) (Cryptococcus neoformans [5]): 0.19; IC50 (Cryptococcus neoformans [6]): 0.0625 µg/mL; Activity (Cryptococcus neoformans [7]): inactive
